Source: paper PMC10209341 (Heliyon, 2023)
Read-outs that look alike come from different tables or passages of the source.

Tests used:
[1] = test system: HCT116 cells; test: Rescue of Lenvatinib-induced pyroptosis in pretreated HCT116 cells; type: cell-based; details: then stimulated with Lenvatinib
[2] = target: VEGFR1 (Homo sapiens, UniProt P17948); test: Kinase inhibition assay; type: biochemical
Procedure, shortened: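 Kinase activity tested by a contract provider over a gradient of test-compound concentrations. IC50 derived by fitting the concentration–response data.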

[3] = target: VEGFR2 (Homo sapiens, UniProt P35968); test: Kinase inhibition assay; type: biochemical
Procedure, shortened: (§1)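 Run by an outside contract provider as part of a panel covering VEGFR1-3, FGFR1-4 and PDGFR. Test compound was tested across a gradient of concentrations, and IC50 was calculated from the resulting concentration-response data.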

[4] = target: VEGFR3 (Homo sapiens, UniProt P35916); test: Kinase inhibition assay; type: biochemical
Procedure, shortened: as §1

[5] = test system: HUVECs; test: MTT assay in HUVECs; type: cell-based; details: Homo sapiens, HUVEC, 48 h
[6] = test system: VEGF165-induced HUVECs; test: EdU incorporation assay in HUVECs; type: cell-based
Procedure, shortened: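 HUVECs were kept in medium with 10% FBS at 37 °C and 5% CO2, then plated at 1 × 10^4 cells/well in 96-well plates. Cells received a range of test-compound concentrations or solvent control and were stained with an EdU proliferation kit plus Hoechst 33342. Under a fluorescence microscope, the read-out was the ratio of EdU-positive to Hoechst-positive cells. Values are mean ± SD from three independent experiments.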

[7] = test system: HUVECs; test: Wound healing; type: cell-based; details: 1.25 μM, 24 h
Procedure, shortened: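 HUVEC monolayers in 6-well plates were scratch-wounded, washed with PBS and treated with test compound (1.25 μM). Wounds were photographed under a microscope after 24 h. Values are mean ± SD from three independent experiments.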

[8] = test system: HUVECs; test: Transwell invasion assay of HUVECs; type: cell-based; details: 1.25 μM, 24 h
Procedure, shortened: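 HUVECs (4 × 10^4) in growth-factor-free ECM medium went into Matrigel-coated transwell upper chambers; the lower chamber held ECM with growth factors. Test compound (1.25 μM) or DMSO was added to the upper cells for 24 h. Non-invading cells were scraped off, and invaded cells were fixed in 4% paraformaldehyde, stained with crystal violet and photographed. Values are mean ± SD, n = 3.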

[9] = test system: HUVECs; test: HUVEC tube formation assay; type: cell-based; details: 3 μM, 6 h
Procedure, shortened: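 Wells were pre-chilled, coated with Matrigel and polymerised at 37 °C for 1 h. HUVECs in ECM medium were seeded on the Matrigel at 2 × 10^4 cells/well together with test compound (3 μM). After 6 h, tube formation was observed by microscopy. Values are mean ± SD from three independent experiments.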

[10] = test system: transgenic zebrafish embryos; test: Angiogenesis in flk:eGFP transgenic zebrafish; type: in vivo; details: 3 μM, 16 h
[11] = test system: VEGFR2 phosphorylation; test: Western blot of VEGF-induced phosphorylation in HUVECs; type: cell-based; details: 3.3 μM
Procedure, shortened: (§2)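 HUVEC lysates made in RIPA buffer and protein measured by BCA. 100 μg protein run on 10% SDS-PAGE and transferred to nitrocellulose. Membranes blocked 2 h in TBST with 5% milk, then primary antibody overnight at 4 °C and secondary 1 h at room temperature. Bands detected by ECL.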

[12] = test system: STAT3 phosphorylation; test: as above; type: cell-based; details: 1.0 μM
Procedure, shortened: as §2

[13] = test system: ERK phosphorylation; test: as above; type: cell-based; details: 0.3 μM
Procedure, shortened: as §2

[14] = test system: HepG2, Hepa3B2.1-7 and HCT116 cells; test: MTT and crystal violet; type: cell-based; details: MTT and crystal violet staining, time- and dose-dependent
Procedure, shortened: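 MTT: cells (2–5 × 10^3 per well) attached 24 h, then given graded concentrations of test compound (in DMSO): 6 days for liver cancer lines, 3 days for HCT116, and various times. MTT (5 mg/mL) added for 4 h; formazan dissolved in DMSO and absorbance read at 570 nm. Colony assay: 1.5 × 10^3 cells per well treated 10 days, fixed in 4% PFA 20 min, stained with 0.5% crystal violet 10 min, counted. Three independent experiments.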

[15] = test system: HCT116 xenograft; test: HCT116 xenograft, initial tumor model; type: in vivo, Balb/c nude mice
Procedure, shortened: (§3)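 Female Balb/c nude mice, 6–8 weeks old. HCT116 cells (5 × 10^6 in 100 μL PBS) injected s.c. into the right flank. All given orally once daily. Tumour volume (0.5 × a × b²) measured every three days.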

[16] = test system: HCT116 xenograft; test: HCT116 xenograft, medium-term tumor model; type: in vivo, Balb/c nude mice; details: for tumor inhibitory rate: medium-term HCT116 model
Procedure, shortened: as §3

[17] = test system: HepG2 xenograft; test: HepG2 hepatoma xenograft model; type: in vivo, Balb/c nude mice
Procedure, shortened: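 Female Balb/c nude mice, 6–8 weeks old, carrying s.c. HepG2 xenografts. Tumours established as for the HCT116 initial model (~150 mm3). Groups: vehicle, test compound 50 mg/kg, reference drug 30 mg/kg; n = 5. Tumour volume (0.5 × a × b²) measured every three days and body weight followed. At the end of treatment, organs taken for H&E.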

[18] = test system: Hep3B2.1-7 xenograft; test: Hep3B2.1-7 hepatoma xenograft model; type: in vivo, Balb/c nude mice; details: Hep3B2.1-7 model; for growth inhibition rate: terminated day 15
Procedure, shortened: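 Female Balb/c nude mice, 6–8 weeks old, carrying s.c. Hep3B2.1-7 xenografts. Tumours established as for the HCT116 initial model (~150 mm3). Tumour volume (0.5 × a × b²) measured every three days and body weight monitored. At the end, mice sacrificed under anaesthesia and major organs taken for H&E.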

[19] = test system: tumor tissues; test: Immunohistochemistry of xenograft tumor tissues; type: in vivo, Balb/c nude mice; details: vs controls
Procedure, shortened: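 At the end of xenograft treatment, mice sacrificed under anaesthesia and tumours excised. Tumour sections stained by immunohistochemistry for Ki67 (proliferation) and CD31 (microvessels), plus TUNEL for apoptotic cells. Imaged at ×20.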

[20] = Sub-acute toxicity study; type: in vivo, C57BL/6 mice; details: for deaths during the study / body weight: 25 days; for deaths during the study: female C57BL/6 mice
Procedure, shortened: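 Female C57BL/6 mice dosed orally for 25 days with vehicle, test compound 100 mg/kg or reference drug 40 mg/kg. Body weight and survival followed. Livers imaged and H&E stained. Plasma BUN, CREA, GLB, UREAL, ALP, AST and ALT measured (n = 3).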

[21] = test system: LO2 cells; test: Microscopy imaging of cell morphology; type: cell-based; details: 48 h
Procedure, shortened: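 LO2 cells exposed 48 h to test compound or reference drug and imaged by microscopy. Scored features were apoptotic bodies and ballooned cell membranes typical of pyroptosis.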

[22] = test system: N-GSDME and cleaved-caspase3 in HCT116, Hep3B2.1-7 and HepG2 cells; test: Western blot of pyroptosis-related proteins; type: cell-based; details: 48 h
Procedure, shortened: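 HCT116, Hep3B2.1-7 and HepG2 cells treated 48 h with graded concentrations of test compound or reference drug, then lysed in RIPA. 100 μg protein run on 10% SDS-PAGE and blotted to nitrocellulose. Probed for GSDME, N-GSDME, caspase-3 and cleaved caspase-3, with ECL detection. Bands quantified as ratio to GAPDH; three independent experiments.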

[23] = test system: LO2 cells; test: MTT assay in normal liver cells LO2; type: cell-based; details: Homo sapiens, L02, 72 h, read-out: IC50, viability of normal liver cells LO2
[24] = test system: HCT116, HepG2 and Hep3B2.1-7 cells; test: Cellular ROS level by flow cytometry; type: cell-based; details: 48 h, DCFH-DA
Procedure, shortened: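 Cells seeded at 3 × 10^4 per well in 6-well plates and grown 24 h, then exposed 48 h to graded concentrations of test compound or reference drug. Intracellular ROS stained with DCFH-DA (ROS assay kit), read by flow cytometry and quantified. DCFH-DA-stained HCT116 cells were also viewed by inverted fluorescence microscopy.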

VEGFR2, sequence (P35968 20-1356): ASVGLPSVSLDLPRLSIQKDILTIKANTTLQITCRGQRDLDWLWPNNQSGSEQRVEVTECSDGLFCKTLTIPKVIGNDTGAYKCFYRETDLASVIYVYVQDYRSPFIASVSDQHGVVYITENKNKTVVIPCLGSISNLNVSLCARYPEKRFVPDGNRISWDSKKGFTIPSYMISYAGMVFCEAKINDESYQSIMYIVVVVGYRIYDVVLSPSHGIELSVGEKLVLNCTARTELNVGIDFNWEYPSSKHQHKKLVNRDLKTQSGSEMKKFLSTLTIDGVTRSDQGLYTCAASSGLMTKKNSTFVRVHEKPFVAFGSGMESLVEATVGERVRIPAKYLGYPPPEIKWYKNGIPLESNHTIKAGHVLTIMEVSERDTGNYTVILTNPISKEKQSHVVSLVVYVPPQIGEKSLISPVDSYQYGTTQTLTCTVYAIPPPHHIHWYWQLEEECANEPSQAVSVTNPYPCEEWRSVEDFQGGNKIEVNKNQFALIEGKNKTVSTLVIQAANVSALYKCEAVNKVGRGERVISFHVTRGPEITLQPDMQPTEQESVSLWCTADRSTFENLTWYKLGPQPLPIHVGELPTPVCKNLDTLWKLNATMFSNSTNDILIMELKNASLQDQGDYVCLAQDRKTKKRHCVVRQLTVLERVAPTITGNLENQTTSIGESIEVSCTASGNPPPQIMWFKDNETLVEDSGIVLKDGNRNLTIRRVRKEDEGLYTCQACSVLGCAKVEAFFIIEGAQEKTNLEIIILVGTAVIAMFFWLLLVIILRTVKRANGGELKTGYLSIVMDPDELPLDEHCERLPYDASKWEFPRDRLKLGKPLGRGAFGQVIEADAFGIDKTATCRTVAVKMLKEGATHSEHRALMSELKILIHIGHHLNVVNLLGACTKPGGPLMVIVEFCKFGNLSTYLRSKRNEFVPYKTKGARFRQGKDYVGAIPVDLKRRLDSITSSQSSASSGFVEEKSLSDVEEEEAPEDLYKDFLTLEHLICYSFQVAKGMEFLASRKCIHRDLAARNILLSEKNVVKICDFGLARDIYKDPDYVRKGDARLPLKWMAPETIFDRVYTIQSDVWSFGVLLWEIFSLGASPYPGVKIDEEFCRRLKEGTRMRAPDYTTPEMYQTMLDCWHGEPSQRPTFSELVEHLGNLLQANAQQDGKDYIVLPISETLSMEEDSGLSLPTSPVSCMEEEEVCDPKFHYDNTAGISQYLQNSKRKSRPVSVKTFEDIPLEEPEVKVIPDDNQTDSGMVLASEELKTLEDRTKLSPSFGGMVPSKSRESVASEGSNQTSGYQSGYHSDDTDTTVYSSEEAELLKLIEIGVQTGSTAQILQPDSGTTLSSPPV
VEGFR1, sequence (P17948 27-1338): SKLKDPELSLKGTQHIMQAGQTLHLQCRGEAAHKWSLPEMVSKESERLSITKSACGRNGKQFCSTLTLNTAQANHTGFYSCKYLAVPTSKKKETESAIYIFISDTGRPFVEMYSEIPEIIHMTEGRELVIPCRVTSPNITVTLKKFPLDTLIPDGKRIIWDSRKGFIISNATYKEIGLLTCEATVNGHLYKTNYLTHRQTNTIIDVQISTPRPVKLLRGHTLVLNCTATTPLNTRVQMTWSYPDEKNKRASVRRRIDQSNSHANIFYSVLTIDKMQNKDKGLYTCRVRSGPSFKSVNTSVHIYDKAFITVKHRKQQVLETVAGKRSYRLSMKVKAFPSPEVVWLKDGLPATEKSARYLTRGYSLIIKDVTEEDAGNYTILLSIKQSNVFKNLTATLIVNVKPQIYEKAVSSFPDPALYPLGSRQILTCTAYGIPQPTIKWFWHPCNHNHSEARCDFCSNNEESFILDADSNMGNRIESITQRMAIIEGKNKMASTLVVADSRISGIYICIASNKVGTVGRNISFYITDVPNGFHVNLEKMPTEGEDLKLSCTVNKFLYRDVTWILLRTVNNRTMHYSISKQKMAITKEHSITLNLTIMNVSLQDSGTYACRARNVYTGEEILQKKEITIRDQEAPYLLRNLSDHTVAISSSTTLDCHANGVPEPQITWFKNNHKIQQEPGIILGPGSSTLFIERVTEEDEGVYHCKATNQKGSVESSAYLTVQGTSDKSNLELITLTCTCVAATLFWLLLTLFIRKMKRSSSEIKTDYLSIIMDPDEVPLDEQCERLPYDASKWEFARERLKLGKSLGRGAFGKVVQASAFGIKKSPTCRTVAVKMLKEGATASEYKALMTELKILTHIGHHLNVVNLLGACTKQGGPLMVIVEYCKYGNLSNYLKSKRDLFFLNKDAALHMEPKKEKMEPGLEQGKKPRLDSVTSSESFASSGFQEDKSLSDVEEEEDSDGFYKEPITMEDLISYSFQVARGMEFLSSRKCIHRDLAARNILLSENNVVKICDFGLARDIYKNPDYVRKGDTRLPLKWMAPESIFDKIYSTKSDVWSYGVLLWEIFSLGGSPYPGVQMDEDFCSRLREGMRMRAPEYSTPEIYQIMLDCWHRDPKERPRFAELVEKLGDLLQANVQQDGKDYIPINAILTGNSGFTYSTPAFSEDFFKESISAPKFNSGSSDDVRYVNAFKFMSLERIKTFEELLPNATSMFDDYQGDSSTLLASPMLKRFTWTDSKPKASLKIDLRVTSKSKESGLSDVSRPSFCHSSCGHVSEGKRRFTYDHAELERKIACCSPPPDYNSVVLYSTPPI
VEGFR3, sequence (P35916 25-1363): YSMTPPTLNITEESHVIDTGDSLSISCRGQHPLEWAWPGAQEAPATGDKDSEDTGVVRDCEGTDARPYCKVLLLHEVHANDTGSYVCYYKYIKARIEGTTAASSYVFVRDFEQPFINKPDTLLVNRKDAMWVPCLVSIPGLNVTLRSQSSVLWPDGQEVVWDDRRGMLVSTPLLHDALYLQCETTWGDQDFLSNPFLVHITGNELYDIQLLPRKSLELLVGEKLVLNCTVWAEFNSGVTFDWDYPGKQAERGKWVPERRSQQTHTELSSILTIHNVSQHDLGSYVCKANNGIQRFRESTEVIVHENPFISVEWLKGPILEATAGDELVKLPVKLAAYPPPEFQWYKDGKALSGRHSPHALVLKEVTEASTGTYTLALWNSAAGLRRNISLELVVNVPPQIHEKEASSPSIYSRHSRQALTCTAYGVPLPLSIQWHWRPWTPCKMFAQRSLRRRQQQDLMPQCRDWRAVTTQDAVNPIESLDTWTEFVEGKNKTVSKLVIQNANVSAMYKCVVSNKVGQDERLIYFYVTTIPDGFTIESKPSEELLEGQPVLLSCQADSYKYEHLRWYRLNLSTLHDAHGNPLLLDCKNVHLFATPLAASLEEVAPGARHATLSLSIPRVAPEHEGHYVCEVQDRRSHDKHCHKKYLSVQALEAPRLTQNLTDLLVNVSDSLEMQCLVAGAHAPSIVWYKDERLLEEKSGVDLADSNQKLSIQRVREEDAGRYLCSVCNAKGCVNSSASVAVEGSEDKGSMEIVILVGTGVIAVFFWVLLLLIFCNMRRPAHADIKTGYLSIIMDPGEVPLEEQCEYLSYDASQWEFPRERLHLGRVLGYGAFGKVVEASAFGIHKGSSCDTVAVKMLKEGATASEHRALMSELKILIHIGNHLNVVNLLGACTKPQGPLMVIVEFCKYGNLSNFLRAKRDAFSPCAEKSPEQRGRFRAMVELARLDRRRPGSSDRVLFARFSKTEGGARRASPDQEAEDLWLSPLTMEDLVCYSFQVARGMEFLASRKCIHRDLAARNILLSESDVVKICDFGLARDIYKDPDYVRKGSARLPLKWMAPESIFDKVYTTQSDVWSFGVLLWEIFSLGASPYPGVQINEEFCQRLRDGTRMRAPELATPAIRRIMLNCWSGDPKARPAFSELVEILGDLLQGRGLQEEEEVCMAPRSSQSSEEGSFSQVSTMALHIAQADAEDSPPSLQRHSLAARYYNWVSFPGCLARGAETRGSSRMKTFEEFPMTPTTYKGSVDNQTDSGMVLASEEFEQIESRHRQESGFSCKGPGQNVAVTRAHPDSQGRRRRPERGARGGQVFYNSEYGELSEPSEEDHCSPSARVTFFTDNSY

CC(=O)N[C@@H](CS)C(=O)O [NAC]
effect on Lenvatinib-induced cell swelling / pyroptosis [1]: rescue Lenvatinib-induced pyroptosis

COC(=O)CC[C@H](NC(=O)[C@H](CC(=O)OC)NC(=O)OCc1ccccc1)C(=O)N[C@H](C(=O)N[C@@H](CC(=O)OC)C(=O)CF)C(C)C [Z-DEVD-FMK]
effect on Lenvatinib-induced cell swelling / pyroptosis [1]: abolished

COCCOCCOc1cc2nccc(Oc3ccc(NC(=O)NC4CC4)c(Cl)c3)c2cc1C(N)=O [ZLF-095, 4-(3-chloro-4-(3-cyclopropylureido)phenoxy)-7-(2-(2-methoxyethoxy)ethoxy)qui noline-6-carboxamide]
IC50 [2]: 2 nM
IC50 [3]: 5 nM
IC50 [4]: 0.7 nM
IC50 ([5]; read-out: IC50, viability of VEGF165-induced HUVECs): 1.77 µM
IC50 ([5]; read-out: IC50, viability of untreated HUVECs): 10.1 µM
cell proliferation (EdU) [6]: reduced cell proliferation in VEGF165-induced HUVECs in a dose-dependent manner
migration of HUVECs (wound healing) [7]: inhibited the migration of HUVECs slightly better than Lenvatinib
invasion of HUVECs (transwell) [8]: significantly inhibited the invasion of HUVECs, similar to Lenvatinib
capillary tube formation of HUVECs [9]: inhibited capillary tube formation of HUVECs
formation of intersegmental vessels (ISV) [10]: significantly suppressed the formation of intersegmental vessels (ISV), similar to Lenvatinib
phosphorylation of VEGFR2 induced by 50 ng/mL VEGF-165 [11]: obviously suppressed
STAT3 phosphorylation [12]: significantly inhibited
ERK phosphorylation [13]: significantly inhibited
proliferation of HepG2, Hepa3B2.1-7 and HCT116 cells [14]: significantly inhibited
tumor inhibitory rate ([15]; 5 mg/kg oral once daily): 72.7%
tumor inhibitory rate ([15]; 15 mg/kg oral once daily): 83.9%
tumor inhibitory rate ([16]; 5 mg/kg oral once daily): 60.7%
tumor inhibitory rate ([16]; 15 mg/kg oral once daily): 72.5%
body weight ([17]; 50 mg/kg, 25 days): no influence on the weight
suppression of cancer growth ([17]; 50 mg/kg, 25 days): 75.2%
growth inhibition rate ([18]; 30 mg/kg): 66.6%
growth inhibition rate ([18]; 80 mg/kg): 81.5%
gross abnormalities ([18]; dose levels up to 80 mg/kg): no gross abnormalities were observed
expression of Ki67 in tumor tissues ([19]; immunohistochemistry): significantly decreased
micro-vessel density of tumors (CD31) [19]: markedly decreased
number of apoptotic cells in tumor tissues (TUNEL) [19]: increased
liver images and H&E ([20]; 100 mg/kg oral): no visible abnormalities in the liver
serum levels of BUN, CREA, GLB, UREAL, ALP, AST and ALT ([20]; 100 mg/kg oral): No aberrant serum levels
deaths during the study ([20]; 100 mg/kg oral): none
body weight ([20]; 100 mg/kg oral, vs vehicle): no significant changes in body weight
cell morphology (pyroptosis) [21]: no such change was seen
cleaved-caspase3 / caspase3 activation [22]: increased caspase3 activation
expression of N-GSDME [22]: had no effect

COc1cc2nccc(Oc3ccc(NC(=O)NC4CC4)c(Cl)c3)c2cc1C(N)=O [Lenvatinib, reference compound]
body weight ([15]; 5 mg/kg): lower body weights than ZLF-095-treated group
tumor inhibitory rate ([15]; 5 mg/kg oral once daily): 76.8%
body weight ([16]; medium-term (metaphase) HCT116 model, 5 mg/kg): lower body weights than ZLF-095-treated group
tumor inhibitory rate ([16]; 5 mg/kg oral once daily): 66.5%
body weight / lethality ([17]; 30 mg/kg, after 16 days): marked loss of body weight led to death in mice
body weight ([18]; 30 mg/kg, day 15): sustained weight loss
growth inhibition rate ([18]; 30 mg/kg): 78.1%
levels of ALP ([20]; 40 mg/kg oral): notably increased
levels of AST and ALT ([20]; 40 mg/kg oral): decreased
liver images and H&E ([20]; 40 mg/kg oral): focal necrosis and significant inflammatory cell infiltration
body weight ([20]; 40 mg/kg oral): obvious body weight loss
deaths during the study ([20]; 40 mg/kg oral): 5/5
IC50 [23]: 14 µM
cell morphology (pyroptosis) [21]: large bubbles bulging from the cell membrane
cleaved-caspase3 / caspase3 activation [22]: obviously up‐regulated
expression of N-GSDME [22]: obviously up‐regulated
intracellular ROS levels [24]: significantly increased
